Source: ChEMBL document CHEMBL3351561, “Discovery of 9-(1-anilinoethyl)-2-morpholino-4-oxo-pyrido[1,2-a]pyrimidine-7-carboxamides as PI3Kβ/δ inhibitors for the treatment of PTEN-deficient tumours” (Bioorg Med Chem Lett, 2014)
≈ marks a conversion by molar mass, not a printed value.

Experiments:
[1] = Intrinsic clearance in human hepatocytes measured per 10^6 cells; format: ADME, cell-based, Hepatocyte; conditions: read-out: CLH
In short: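 Intrinsic clearance was measured in human hepatocytes and is expressed in µL/min/10^6 cells.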

[2] = target: T1, Phosphatidylinositol 4,5-bisphosphate 3-kinase catalytic subunit beta isoform (Homo sapiens, UniProt P42338); assay: Inhibition of PI3Kbeta in human MAD-MB-468 cells assessed as inhibition of Ser473 Akt phosphorylation by cellular potency assay
[3] = Buffer/octanol partition coefficient, log D of the compound at pH 7.4 by shake flask method; format: physicochemical
In short: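 LogD at pH 7.4 was measured by shake-flask with a buffer/octanol volume ratio of 100:1.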

[4] = target: Phosphatidylinositol 4,5-bisphosphate 3-kinase catalytic subunit gamma isoform (Homo sapiens, UniProt P48736); assay: Inhibition of human recombinant PI3Kgamma assessed as depletion of ATP substrate by Ultra Glo luciferase assay
In short: (§1)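 Enzyme IC50s are reported as the geometric mean of 3 or more values.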

[5] = Apparent permeability from apical (pH 6.5) to […] of human Caco2 cells; format: ADME, cell-based; conditions: Caco-2, pH 6.5
[6] = target: T2, Phosphatidylinositol 4,5-bisphosphate 3-kinase catalytic subunit alpha isoform (Homo sapiens, UniProt P42336); assay: Inhibition of PI3Kalpha in human BT474 cells assessed as inhibition of […] Akt phosphorylation after 2 hrs by fluorescence assay; format: cell-based, BT-474
In short: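 BT474 cells were seeded in DMEM with 10% FCS and 1% glutamine and left to adhere overnight, then treated with compound in DMSO for 2 h at 37 °C and 5% CO2. Cells were lysed with a phosphatase/protease-inhibitor buffer. Lysate was captured on anti-total-Akt plates, probed with anti-phospho-Akt Thr308 and an HRP secondary, and read by fluorescence (ex 325/em 420 nm). Values are the geometric mean of ≥2 determinations.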

[7] = target: T3, Phosphatidylinositol 4,5-bisphosphate 3-kinase catalytic subunit delta isoform (Homo sapiens, UniProt O00329); assay: Inhibition of human recombinant PI3Kdelta assessed as depletion of ATP substrate by Ultra Glo luciferase assay; in short: as §1
T3 sequence (O00329 whole entry): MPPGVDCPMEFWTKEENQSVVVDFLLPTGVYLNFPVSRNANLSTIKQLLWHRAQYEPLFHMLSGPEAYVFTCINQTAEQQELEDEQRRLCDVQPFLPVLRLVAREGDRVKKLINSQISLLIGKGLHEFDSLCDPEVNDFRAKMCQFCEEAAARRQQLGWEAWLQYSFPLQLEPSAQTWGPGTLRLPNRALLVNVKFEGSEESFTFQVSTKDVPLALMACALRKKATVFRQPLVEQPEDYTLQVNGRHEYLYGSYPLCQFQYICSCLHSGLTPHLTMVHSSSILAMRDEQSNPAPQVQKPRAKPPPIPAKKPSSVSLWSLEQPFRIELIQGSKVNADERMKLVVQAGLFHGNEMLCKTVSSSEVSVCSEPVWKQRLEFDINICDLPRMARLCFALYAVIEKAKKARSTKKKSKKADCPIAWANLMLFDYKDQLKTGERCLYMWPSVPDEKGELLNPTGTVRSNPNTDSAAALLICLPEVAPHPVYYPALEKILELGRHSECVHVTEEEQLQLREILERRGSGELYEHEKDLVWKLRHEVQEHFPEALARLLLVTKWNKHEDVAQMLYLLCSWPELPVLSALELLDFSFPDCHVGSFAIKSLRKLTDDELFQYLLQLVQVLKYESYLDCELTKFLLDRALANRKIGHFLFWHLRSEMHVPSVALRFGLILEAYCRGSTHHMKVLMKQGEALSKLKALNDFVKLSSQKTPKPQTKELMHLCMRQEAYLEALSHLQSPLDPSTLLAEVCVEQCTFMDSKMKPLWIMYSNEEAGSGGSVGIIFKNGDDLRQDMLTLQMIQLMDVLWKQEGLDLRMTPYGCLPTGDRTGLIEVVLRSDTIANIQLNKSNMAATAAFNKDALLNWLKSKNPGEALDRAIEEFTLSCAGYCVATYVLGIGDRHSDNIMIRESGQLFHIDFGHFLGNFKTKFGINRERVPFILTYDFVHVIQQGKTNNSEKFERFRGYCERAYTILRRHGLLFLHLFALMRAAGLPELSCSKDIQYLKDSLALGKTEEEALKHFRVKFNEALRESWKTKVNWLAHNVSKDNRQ

[8] = target: T1, Phosphatidylinositol 4,5-bisphosphate 3-kinase catalytic subunit beta isoform; assay: Inhibition of human recombinant PI3Kbeta assessed as depletion of ATP substrate by Ultra Glo luciferase assay; in short: as §1
[9] = target: T2, Phosphatidylinositol 4,5-bisphosphate 3-kinase catalytic subunit alpha isoform; assay: Inhibition of human recombinant PI3Kalpha assessed as depletion of ATP substrate by Ultra Glo luciferase assay; in short: as §1
[10] = Solubility of the compound in phosphate buffer at pH 7.4; format: physicochemical
In short: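 Solubility was measured from solid material in phosphate buffer at pH 7.4.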

[11] = Bioavailability in mouse plasma at 5 umol/kg, iv and 30 umol/kg, po; format: ADME, organism-based
In short: (§2)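 […] mice were dosed at 5 µmol/kg i.v. and 30 µmol/kg p.o. Clearance is given in mL/min/kg and oral bioavailability in %.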

[12] = species on record: Homo sapiens; assay: Ratio of IC50 for PI3Kalpha human BT474 cells to IC50 PI3Kbeta in human […] cells
[13] = Fraction unbound in human plasma; format: ADME, cell-free
In short: (§3)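 Protein binding was measured in nude mouse plasma and in human plasma and is expressed as fraction unbound (%).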

[14] = Clearance in mouse plasma at 5 umol/kg, iv and 30 umol/kg, po; format: ADME, organism-based; in short: as §2
[15] = Ratio of total plasma concentration in PTEN-null human PC3 cells xenografted in SCID mouse at 50 mg/kg, po single dose at 4 hrs to IC50 for PI3Kbeta in human […] cells; parameters: species or system PC-3
In short: (§4)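 SCID mice bearing PTEN-null PC3 prostate tumour xenografts got a single oral dose given as a suspension. Total plasma concentration was measured at the sampled time points (0.5, 4 or 8 h). The value is the […] cover over the PI3Kβ cellular IC50, which comes from inhibition of Ser473 Akt phosphorylation in PTEN-null MDA-MB-468 breast adenocarcinoma cells.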

[16] = system: Mus musculus; assay: Inhibition of Akt phosphorylation in SCID mouse xenografted with PTEN-null human PC3 cells at 50 mg/kg, po measured after 30 mins; format: functional; conditions: PC-3, 0.5 h
In short: (§5)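 SCID mice carrying PTEN-null PC3 prostate xenografts received a single oral dose as a suspension (50, 100 or 200 mg/kg).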

[17] = system: Mus musculus; assay: Inhibition of Akt phosphorylation in SCID mouse xenografted with PTEN-null human PC3 cells at 50 mg/kg, po measured after 4 hrs; format: functional; conditions: PC-3, 4 h; in short: as §5
[18] = Total plasma concentration in SCID mouse xenografted with PTEN-null human PC3 cells at 50 mg/kg, po measured after 4 hrs; format: ADME, organism-based, PC-3; parameters: dose 50 mg/kg, route oral
In short: (§6)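 Total plasma concentration was measured in SCID mice carrying PC3 xenografts after a single oral dose given as a suspension (50, 100 or 200 mg/kg). Samples were taken at 0.5 to 8 h.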

[19] = Total plasma concentration in SCID mouse xenografted with PTEN-null human PC3 cells at 50 mg/kg, po measured after 30 mins; format: ADME, organism-based, PC-3; parameters: dose 50 mg/kg, route oral; in short: as §6
[20] = Fraction unbound in mouse plasma; format: ADME, cell-free; in short: as §3
[21] = Ratio of total plasma concentration in PTEN-null human PC3 cells xenografted in SCID mouse at 50 mg/kg, po single dose at 0.5 hrs to IC50 for PI3Kbeta in human […] cells; parameters: species or system PC-3; in short: as §4
[22] = species on record: Homo sapiens; assay: Ratio of IC50 for human recombinant PI3Kgamma to IC50 human recombinant PI3Kbeta
In short: (§7)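 Ratio is taken from enzyme IC50 values, each the geometric mean of 3 or more determinations. In the PI3Kβ enzyme assay, functional enzyme concentration was measured experimentally. The tight-binding limit, half that concentration, is 10 nM, so β IC50 values near that floor set a cap on the ratio.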

[23] = species on record: Homo sapiens; assay: Ratio of IC50 for human recombinant PI3Kalpha to IC50 human recombinant PI3Kbeta; in short: as §7

T2 sequence (P42336 whole entry, canonical isoform): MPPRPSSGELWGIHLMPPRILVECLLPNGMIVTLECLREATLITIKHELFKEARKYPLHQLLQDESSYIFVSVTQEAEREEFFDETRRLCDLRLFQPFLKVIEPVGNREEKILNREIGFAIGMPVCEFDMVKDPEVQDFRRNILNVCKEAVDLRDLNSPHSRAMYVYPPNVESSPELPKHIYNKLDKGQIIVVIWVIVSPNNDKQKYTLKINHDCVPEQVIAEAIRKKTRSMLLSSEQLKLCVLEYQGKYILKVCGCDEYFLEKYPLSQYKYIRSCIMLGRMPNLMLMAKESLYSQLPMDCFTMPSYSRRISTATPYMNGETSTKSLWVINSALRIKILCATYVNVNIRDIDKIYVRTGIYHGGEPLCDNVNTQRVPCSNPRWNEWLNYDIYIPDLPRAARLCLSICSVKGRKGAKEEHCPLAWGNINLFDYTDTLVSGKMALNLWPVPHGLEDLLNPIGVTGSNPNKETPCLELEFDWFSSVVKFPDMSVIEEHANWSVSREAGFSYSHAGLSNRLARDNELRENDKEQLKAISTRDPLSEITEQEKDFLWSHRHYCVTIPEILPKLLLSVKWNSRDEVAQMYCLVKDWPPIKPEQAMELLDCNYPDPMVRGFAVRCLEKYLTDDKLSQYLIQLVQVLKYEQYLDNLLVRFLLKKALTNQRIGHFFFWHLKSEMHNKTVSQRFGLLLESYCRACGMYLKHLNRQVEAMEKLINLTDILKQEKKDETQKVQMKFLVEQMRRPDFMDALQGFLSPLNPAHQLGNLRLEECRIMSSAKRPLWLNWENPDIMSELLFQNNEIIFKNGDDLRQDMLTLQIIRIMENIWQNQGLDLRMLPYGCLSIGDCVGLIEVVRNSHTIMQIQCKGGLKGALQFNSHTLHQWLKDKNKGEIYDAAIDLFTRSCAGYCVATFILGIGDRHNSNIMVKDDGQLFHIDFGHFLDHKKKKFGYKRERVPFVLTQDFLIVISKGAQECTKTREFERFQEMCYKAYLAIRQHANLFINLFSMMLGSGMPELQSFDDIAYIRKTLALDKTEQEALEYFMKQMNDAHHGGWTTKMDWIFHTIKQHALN
T1 sequence (P42338 whole entry, canonical isoform): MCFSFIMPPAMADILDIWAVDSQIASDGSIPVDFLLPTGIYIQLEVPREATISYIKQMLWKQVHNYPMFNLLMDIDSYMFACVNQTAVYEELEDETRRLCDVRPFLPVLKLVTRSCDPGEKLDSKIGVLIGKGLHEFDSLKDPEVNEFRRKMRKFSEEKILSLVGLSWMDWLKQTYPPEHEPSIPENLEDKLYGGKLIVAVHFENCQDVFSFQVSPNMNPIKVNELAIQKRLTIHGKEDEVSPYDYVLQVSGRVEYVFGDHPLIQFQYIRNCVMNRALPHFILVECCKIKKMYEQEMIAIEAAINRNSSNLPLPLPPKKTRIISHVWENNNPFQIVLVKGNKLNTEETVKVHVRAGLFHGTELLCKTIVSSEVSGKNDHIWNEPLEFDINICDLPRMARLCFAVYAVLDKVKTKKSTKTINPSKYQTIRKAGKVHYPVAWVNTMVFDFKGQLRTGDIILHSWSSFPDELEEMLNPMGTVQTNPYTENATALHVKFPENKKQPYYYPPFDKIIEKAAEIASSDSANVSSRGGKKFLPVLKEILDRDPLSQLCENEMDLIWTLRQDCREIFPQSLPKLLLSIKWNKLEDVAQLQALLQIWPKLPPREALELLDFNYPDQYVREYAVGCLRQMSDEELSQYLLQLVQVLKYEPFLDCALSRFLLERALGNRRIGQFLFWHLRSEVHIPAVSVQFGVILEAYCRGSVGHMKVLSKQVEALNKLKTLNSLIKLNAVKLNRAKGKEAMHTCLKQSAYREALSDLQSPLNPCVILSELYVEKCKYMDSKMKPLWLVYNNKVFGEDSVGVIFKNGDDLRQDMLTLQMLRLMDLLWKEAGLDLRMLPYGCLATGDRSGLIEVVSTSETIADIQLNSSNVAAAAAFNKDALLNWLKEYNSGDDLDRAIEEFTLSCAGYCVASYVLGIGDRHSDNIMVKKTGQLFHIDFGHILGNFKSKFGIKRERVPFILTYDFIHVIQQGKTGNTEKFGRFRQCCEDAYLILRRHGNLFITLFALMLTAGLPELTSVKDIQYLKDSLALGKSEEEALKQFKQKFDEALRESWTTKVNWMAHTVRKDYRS
Sequence of Phosphatidylinositol 4,5-bisphosphate 3-kinase catalytic subunit gamma isoform (P48736 whole entry, canonical isoform): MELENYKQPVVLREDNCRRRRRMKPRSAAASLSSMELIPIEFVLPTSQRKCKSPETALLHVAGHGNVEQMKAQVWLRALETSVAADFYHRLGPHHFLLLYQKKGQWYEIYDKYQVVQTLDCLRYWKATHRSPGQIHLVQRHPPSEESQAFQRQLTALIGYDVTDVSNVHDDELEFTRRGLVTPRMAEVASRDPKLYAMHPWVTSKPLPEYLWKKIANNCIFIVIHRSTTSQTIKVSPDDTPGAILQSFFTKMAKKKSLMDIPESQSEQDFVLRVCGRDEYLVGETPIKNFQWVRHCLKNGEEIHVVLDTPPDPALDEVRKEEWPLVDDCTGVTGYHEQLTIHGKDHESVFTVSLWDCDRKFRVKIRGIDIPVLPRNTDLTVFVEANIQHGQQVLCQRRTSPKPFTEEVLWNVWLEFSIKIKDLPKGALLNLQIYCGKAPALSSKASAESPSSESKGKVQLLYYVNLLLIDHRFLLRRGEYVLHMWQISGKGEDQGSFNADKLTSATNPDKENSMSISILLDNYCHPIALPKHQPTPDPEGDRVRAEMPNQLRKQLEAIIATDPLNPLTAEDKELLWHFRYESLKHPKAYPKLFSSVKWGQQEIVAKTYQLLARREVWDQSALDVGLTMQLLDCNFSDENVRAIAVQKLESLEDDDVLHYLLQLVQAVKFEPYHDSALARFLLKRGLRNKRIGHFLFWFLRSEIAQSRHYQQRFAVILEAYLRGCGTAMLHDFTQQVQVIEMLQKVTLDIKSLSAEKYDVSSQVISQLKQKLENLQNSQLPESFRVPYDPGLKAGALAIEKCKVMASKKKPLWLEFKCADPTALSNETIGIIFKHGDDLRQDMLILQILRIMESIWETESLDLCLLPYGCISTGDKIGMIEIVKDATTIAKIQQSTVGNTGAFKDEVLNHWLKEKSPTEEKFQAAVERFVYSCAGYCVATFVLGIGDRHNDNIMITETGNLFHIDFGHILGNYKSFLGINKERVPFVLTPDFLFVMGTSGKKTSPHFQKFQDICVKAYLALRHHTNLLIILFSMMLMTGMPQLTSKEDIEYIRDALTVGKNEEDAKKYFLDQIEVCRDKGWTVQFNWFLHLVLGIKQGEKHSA

Compound | hepatocyte CLint [1] [µL/min/1e6 cells] | IC50 [2] [nM] | logD [3] | Papp A→B [5] [×10⁻⁶ cm/s] | solubility [10] [µM] | other results
CC(Nc1cc(F)cc(Cl)c1)c1cc(C(=O)N(C)C)cn2c(=O)cc(N3CCOCC3)nc12 (single isomer, unassigned; (-)) | 19 | 11 | 3.5 |  |  | 
CC(Nc1ccccc1)c1cc(C(=O)NCCN(C)C)cn2c(=O)cc(N3CCOCC3)nc12 (single isomer, unassigned; (-)) |  | 8 | 1.7 | 0.2 |  | IC50 [4]: 6900 nM; IC50 [6]: 2200 nM; IC50 [7]: 85 nM; IC50 [8]: 8 nM; IC50 [9]: 370 nM
CC(Nc1cccc(C(F)(F)F)c1)c1cc(C(=O)NCCN(C)C)cn2c(=O)cc(N3CCOCC3)nc12 (racemic) |  | 74 |  |  |  | 
CC(Nc1cccc(F)c1)c1cc(C(=O)N(C)C)cn2c(=O)cc(N3CCOCC3)nc12 (racemic) | 45 | 39 |  | 39 | 23 (≈ 10.1 µg/mL) | 
Cc1cc(C(C)Nc2ccc(F)cc2)c2nc(N3CCOCC3)cc(=O)n2c1 (racemic) |  | 190 |  |  |  | 
CC(Nc1cc(F)c(F)c(F)c1)c1cc(C(=O)N(C)C)cn2c(=O)cc(N3CCOCC3)nc12 (single isomer, unassigned; (-)) | 13 | 11 |  |  | 10 (≈ 4.75 µg/mL) | 
CC(Nc1ccccc1Cl)c1cc(C(=O)NCCN(C)C)cn2c(=O)cc(N3CCOCC3)nc12 (racemic) |  | 7 |  |  |  | 
C[C@@H](Nc1cc(F)cc(F)c1)c1cc(C(=O)N2CCN(C)CC2)cn2c(=O)cc(N3CCOCC3)nc12 | 6 | 29 | 2.6 | 9 | > 1500 | 
CC(Nc1cc(F)cc(F)c1F)c1cc(C(=O)N(C)C)cn2c(=O)cc(N3CCOCC3)nc12 (single isomer, unassigned; (-)) | 15 | 25 | 2.9 |  | 46 (≈ 21.9 µg/mL) | 
CC(Nc1cc(F)cc(F)c1)c1cc(C(=O)N(C)CCO)cn2c(=O)cc(N3CCOCC3)nc12 (racemic) | 10 | 8 | 2.1 |  | 930 (≈ 453 µg/mL) | 
Cc1cccc(NC(C)c2cc(C)cn3c(=O)cc(N4CCOCC4)nc23)c1 (racemic) |  | 81 |  |  |  | 
CC(Nc1cccc(F)c1)c1cc(C(=O)NCCN(C)C)cn2c(=O)cc(N3CCOCC3)nc12 (racemic) |  | 2 | 2 | 0.3 |  | 
CC(Nc1ccc(Cl)cc1)c1cc(C(=O)NCCN(C)C)cn2c(=O)cc(N3CCOCC3)nc12 (racemic) |  | 75 |  |  |  | 
CC(Nc1ccccc1F)c1cc(C(=O)NCCN(C)C)cn2c(=O)cc(N3CCOCC3)nc12 (racemic) |  | 23 | 1.9 | 0.8 |  | 
CC(Nc1cccc(Cl)c1F)c1cc(C(=O)NCCN(C)C)cn2c(=O)cc(N3CCOCC3)nc12 (single isomer, unassigned; (-)) |  | 4 | 2.7 | 0.9 |  | bioavailability [11]: 39%; IC50 [4]: 670 nM; Ratio IC50 [12]: 240; IC50 [6]: 970 nM; fraction unbound [13]: 0.033; IC50 [7]: 51 nM; clearance [14]: 10 mL/min/kg; Ratio [15]: 48; inhibition in vivo at 50 mg/kg [16]: 26%; inhibition in vivo at 50 mg/kg [17]: 40%; concentration at 4 h [18]: 12 µM; concentration at 0.5 h [19]: 21 µM; IC50 [8]: 7 nM; fraction unbound [20]: 0.016; Ratio [21]: 83; IC50 [9]: 92 nM
Cc1cc(C(C)Nc2cccc(Cl)c2)c2nc(N3CCOCC3)cc(=O)n2c1 (stereo unspecified) |  | 17 |  |  |  | 
Cc1ccc(NC(C)c2cc(C(=O)NCCN(C)C)cn3c(=O)cc(N4CCOCC4)nc23)cc1 (racemic) |  | 530 |  |  |  | 
CC(Nc1cccc(Cl)c1)c1cc(C(=O)NCCN(C)C)cn2c(=O)cc(N3CCOCC3)nc12 (racemic) |  | 10 |  |  |  | 
CC(Nc1cccc(F)c1F)c1cc(C(=O)N(C)C)cn2c(=O)cc(N3CCOCC3)nc12 (racemic) | 9 | 73 | 2.7 |  | 28 (≈ 12.8 µg/mL) | 
C[C@@H](Nc1cc(F)cc(F)c1)c1cc(C(=O)N2CCOCC2)cn2c(=O)cc(N3CCOCC3)nc12 | 6 | 25 | 2.7 |  | 316 (≈ 158 µg/mL) | 
CC(Nc1ccc(F)cc1)c1cc(C(=O)NCCN(C)C)cn2c(=O)cc(N3CCOCC3)nc12 (racemic) |  | 12 | 1.8 | 0.2 |  | 
CC(Nc1ccccc1)c1cc(C(=O)N(C)C)cn2c(=O)cc(N3CCOCC3)nc12 (single isomer, unassigned; (+)) |  | 156 | 2.4 |  |  | IC50 [4]: 6000 nM; Ratio IC50 [22]: 550; Ratio IC50 [12]: 60; IC50 [6]: 9600 nM; IC50 [7]: 110 nM; IC50 [8]: 11 nM; Ratio IC50 [23]: 50; IC50 [9]: 560 nM
Cc1cc(C(C)Nc2cc(F)cc(F)c2)c2nc(N3CCOCC3)cc(=O)n2c1 (stereo unspecified) |  | 9 |  |  |  | 
